How the values were obtained:
Cytotoxicity = assay type: cell-based; conditions: human, HepG 2.2.15 cells
[1] = system: HBsAg (hepatitis B surface antigen) secretion; assay: Inhibition of HBsAg secretion in HepG 2.2.15 cells; assay type: cell-based; conditions: Hepatitis B virus, HepG2.2.15, read-out: HBsAg IC50
HBV DNA replication = assay: Inhibition of HBV DNA replication in HepG 2.2.15 cells; assay type: cell-based; conditions: Hepatitis B virus, HepG2.2.15, read-out: DNA replication IC50
Kunming mice = assay: Acute toxicity in mice, single oral dose, 14 days observation; assay type: in vivo; conditions: for No. of dead, 1–7 day / No. of dead, 8–14 day / Total death / mortality: 10 mice; for Body weight, 0 day: group average
Summary of the method: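 Male and female Kunming mice (21 ± 2 g) were randomised into 4 groups of 10 (5 male + 5 female). Each group received one oral dose of test compound at 0, 50, 250 or 1250 mg/kg; the 0 group got the same volume of physiological saline. Mice had free food and water at 25 ± 1 °C on a 12-h light/dark cycle. Survival and body weight were recorded up to 14 days.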

SMILES	CC50 (Cytotoxicity) [µM]	IC50 [1] [µM]	IC50 (HBV DNA replication) [µM]	No. of dead, 1–7 day (Kunming mice; 50 mg/kg oral)	No. of dead, 8–14 day (Kunming mice; 50 mg/kg oral)	Total death (Kunming mice; 50 mg/kg oral)	mortality (Kunming mice; 50 mg/kg oral)	Body weight, 0 day (Kunming mice; 50 mg/kg oral) [g]	No. of dead, 1–7 day (Kunming mice; 250 mg/kg oral)	No. of dead, 8–14 day (Kunming mice; 250 mg/kg oral)	Total death (Kunming mice; 250 mg/kg oral)	mortality (Kunming mice; 250 mg/kg oral)	Body weight, 0 day (Kunming mice; 250 mg/kg oral) [g]	No. of dead, 1–7 day (Kunming mice; 1250 mg/kg oral)	No. of dead, 8–14 day (Kunming mice; 1250 mg/kg oral)	Total death (Kunming mice; 1250 mg/kg oral)	mortality (Kunming mice; 1250 mg/kg oral)	Body weight, 0 day (Kunming mice; 1250 mg/kg oral) [g]	survival and abnormality of mice up to 14 days post administration (Kunming mice; single oral dose at 50, 250 and 1250 mg/kg, Kunming mice of both genders)
CC(=O)[C@]1(O)CC[C@@]2(O)[C@]1(C)[C@H](OC(=O)/C=C(\C)C(C)C)C[C@@H]1[C@@]3(C)CC[C@H](O)CC3=CC[C@]12O [Compound 1, caudatin]	245	143	40.6	–	–	–	–	–	–	–	–	–	–	–	–	–	–	–	–
COc1cc(/C=C/C(=O)O[C@H]2CC[C@@]3(C)C(=CC[C@]4(O)[C@@H]3C[C@@H](OC(=O)/C=C(\C)C(C)C)[C@@]3(C)[C@]4(O)CC[C@@]3(O)C(C)=O)C2)cc(OC)c1OC [Compound 18, 3-O-(3,4,5-Trimethoxy)cinnamoyl caudatin]	–	–	–	0	0	0/0	0/0	22.4	0	0	0/0	0/0	22.3	0	0	0/0	0/0	22.6	no dies and abnormality were observed

From PMC7115590 (European Journal of Medicinal Chemistry, 2012)
